Reference: BindingDB's records for doi:10.1016/j.bmcl.2013.01.031 (Birla Institute of Technology, 2013)

Biological target: O-acetylserine sulfhydrylase (Mycobacterium tuberculosis (strain ATCC 25618 / H37Rv), UniProt P9WP55)
Experiment: Inhibition of Mycobacterium tuberculosis CysK1 using O-acetyl-L-serine as substrate assessed as L-cycteine formation after 5 mins by spectrophotometric analysis
In short: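 Dose–response: serial 1:3 dilutions prepared in 50% DMSO (final DMSO 5%). Final mix was 100 mM MOPS pH 7.0, 2 mM O-acetyl-L-serine, […] CysK1, preincubated 5 min at room temperature. The reaction was started with sodium sulphide (final 1 mM). Aliquots taken at time intervals were assayed for L-cysteine by acid-ninhydrin. Specific activity vs concentration was fitted to a sigmoid for IC50.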

Structure (SMILES)	IC50 [µM]
Cc1ccccc1C1NC(=S)Nc2c1c(=O)nc1sc([N+](=O)[O-])cn21 (configuration not stated)	17.7
O=C1Nc2c(c(=O)nc3sc([N+](=O)[O-])cn23)C(c2ccccc2C(F)(F)F)N1 (configuration not stated)	17.7
